According to ChEMBL document CHEMBL4402547, “Synthesis and Pharmacological Characterization of Conformationally Restricted Retigabine Analogues as Novel Neuronal Kv7 Channel Activators” (J Med Chem, 2020):
Calls of active or inactive are those of the source. No cut-off for these calls is given here.

How the values were obtained:
[1] = biological target: Potassium voltage-gated channel subfamily KQT member 5 (Homo sapiens, UniProt Q9NR82); experiment: Activation of human Kv7.5 expressed in CHO cells assessed as delta V at 10 uM by whole cell patch clamp electrophysiology assay; format: cell-based
[2] = Photostability of compound in pH 7.4 buffer assessed as compound degradation at 100 ug/ml incubated for 4 hrs under natural solar light-irradiation by HPLC analysis relative to control
Outline: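 DMSO solutions diluted in pH 7.4 buffer, held in 1 cm quartz cells and exposed to natural daylight. Light-shielded controls kept at 37°C in foil. Aliquots drawn at set intervals and parent compound loss measured by UHPLC: C18 column, 0.1% TFA water/acetonitrile gradient, 45°C, detection at 254 nm.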

[3] = Hydrophobicity of compound assessed as self aggregating property by measuring decrease in ratio between fluorescence intensity peaks at 372 nm to 383 nm at 0.7 to 100 uM by pyrene based fluorescence spectroscopic method; format: physicochemical
Outline: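 DMSO stocks diluted in 0.9% NaCl to 0.7–100 μM, residual DMSO <0.1%. Pyrene used as probe, excited at 334 nm; emission recorded 200–700 nm, ten scans summed, at 25°C. Ratio of peak I (372 nm) to peak III (383 nm) intensity plotted against concentration.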

[4] = biological target: T1, Potassium voltage-gated channel subfamily KQT member 3 (Homo sapiens) (UniProt O43525); experiment: Activation of human Kv7.3 expressed in CHO cells assessed as delta V at 30 uM by whole cell patch clamp electrophysiology assay; format: cell-based
T1 sequence (whole entry): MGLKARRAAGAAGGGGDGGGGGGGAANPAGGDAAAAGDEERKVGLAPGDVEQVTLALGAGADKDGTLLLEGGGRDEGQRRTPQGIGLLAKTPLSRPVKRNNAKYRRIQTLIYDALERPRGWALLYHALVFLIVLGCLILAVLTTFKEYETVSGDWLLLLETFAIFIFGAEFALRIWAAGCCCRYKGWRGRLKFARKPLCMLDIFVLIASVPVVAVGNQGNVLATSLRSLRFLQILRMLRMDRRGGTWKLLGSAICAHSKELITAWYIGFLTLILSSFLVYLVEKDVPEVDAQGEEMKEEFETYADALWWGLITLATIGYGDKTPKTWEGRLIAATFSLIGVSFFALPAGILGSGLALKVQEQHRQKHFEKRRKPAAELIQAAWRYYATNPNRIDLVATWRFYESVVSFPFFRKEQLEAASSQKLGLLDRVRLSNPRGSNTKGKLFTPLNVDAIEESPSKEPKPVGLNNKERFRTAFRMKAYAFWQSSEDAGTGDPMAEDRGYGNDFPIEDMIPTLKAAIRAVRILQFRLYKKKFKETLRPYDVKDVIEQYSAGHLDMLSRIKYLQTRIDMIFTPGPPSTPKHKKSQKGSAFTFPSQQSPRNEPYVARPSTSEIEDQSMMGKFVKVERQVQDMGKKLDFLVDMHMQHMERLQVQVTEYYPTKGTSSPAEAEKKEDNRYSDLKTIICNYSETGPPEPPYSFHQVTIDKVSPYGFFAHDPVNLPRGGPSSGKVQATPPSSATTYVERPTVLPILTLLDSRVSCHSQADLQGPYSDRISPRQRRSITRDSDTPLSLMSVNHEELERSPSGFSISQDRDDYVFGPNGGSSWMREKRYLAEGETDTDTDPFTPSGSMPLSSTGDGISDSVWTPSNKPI

[5] = tested on: Potassium voltage-gated channel subfamily KQT member 2 (Homo sapiens), O43526 [F168L]; experiment: Activation of ICA-insensitive human Kv7.2 F168L mutant expressed in CHO cells assessed as increase in channel current amplitude at 10 uM measured at holding potential of -40 mV by whole cell patch clamp electrophysiology assay; format: cell-based
Outline: (§1)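 CHO cells transiently co-transfected (Lipofectamine 2000, 4 μg total cDNA, EGFP marker) with human channel cDNA in pcDNA3.1, recorded 24 h later. Whole-cell patch clamp at 20–22°C, 3–5 MΩ pipettes, perfused extracellular solution pH 7.4. Held at −80 mV; 3-s ramps −80 to +20 mV ± 10 μM drug. Current at −40 mV with vs without drug expressed as ratio; ≥3 cells from ≥2 transfections, mean ± SEM.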

[6] = biological target: T2, Potassium voltage-gated channel subfamily KQT member 4 (Homo sapiens, UniProt P56696); experiment: Activation of human Kv7.4 expressed in CHO cells assessed as delta V at 10 uM by whole cell patch clamp electrophysiology assay; format: cell-based
T2 sequence (P56696 whole entry): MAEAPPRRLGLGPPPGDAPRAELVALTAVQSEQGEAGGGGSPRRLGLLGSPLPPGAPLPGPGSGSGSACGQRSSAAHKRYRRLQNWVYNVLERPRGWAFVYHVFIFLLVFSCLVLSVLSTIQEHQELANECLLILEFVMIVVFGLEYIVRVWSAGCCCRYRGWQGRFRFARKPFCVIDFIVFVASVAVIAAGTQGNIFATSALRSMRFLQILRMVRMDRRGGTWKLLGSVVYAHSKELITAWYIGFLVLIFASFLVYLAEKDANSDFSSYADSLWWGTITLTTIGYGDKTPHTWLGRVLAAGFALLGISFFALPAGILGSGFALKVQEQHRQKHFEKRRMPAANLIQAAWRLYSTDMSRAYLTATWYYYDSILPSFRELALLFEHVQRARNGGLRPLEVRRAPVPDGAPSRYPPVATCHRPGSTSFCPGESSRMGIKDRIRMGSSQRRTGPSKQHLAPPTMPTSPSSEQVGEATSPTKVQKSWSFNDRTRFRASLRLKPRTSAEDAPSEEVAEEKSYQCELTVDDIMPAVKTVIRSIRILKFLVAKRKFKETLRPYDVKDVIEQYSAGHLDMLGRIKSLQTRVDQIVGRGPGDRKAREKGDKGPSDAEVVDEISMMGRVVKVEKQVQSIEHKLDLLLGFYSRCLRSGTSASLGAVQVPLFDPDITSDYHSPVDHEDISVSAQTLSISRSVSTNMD

[7] = biological target: T3, Potassium voltage-gated channel subfamily KQT member 2 (Homo sapiens, UniProt O43526); experiment: Activation of human Kv7.2 expressed in CHO cells assessed as increase in current amplitude at 10 uM measured at holding potential of -40 mV by whole cell patch clamp electrophysiology assay relative to control; format: cell-based; outline: as §1
[8] = biological target: T3, Potassium voltage-gated channel subfamily KQT member 2; experiment: Activation of human Kv7.2 expressed in CHO cells assessed as delta V at 10 uM by whole cell patch clamp electrophysiology assay; format: cell-based
Outline: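 Human Kv7.2 transiently expressed in CHO cells; whole-cell recordings at room temperature (20–22°C), pH 7.4 extracellular solution. 3-s ramps from −80 to +20 mV with 0.01–10 μM drug. ΔV taken as shift of the potential where current reaches 20% of peak, drug vs control, plotted against log concentration. Four-parameter logistic fit gives EC50; mean ± SD of ≥3 experiments.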

Chain of Potassium voltage-gated channel subfamily KQT member 2 (Homo sapiens), O43526 [F168L] (O43526 whole entry F168L, the tested form may be a part): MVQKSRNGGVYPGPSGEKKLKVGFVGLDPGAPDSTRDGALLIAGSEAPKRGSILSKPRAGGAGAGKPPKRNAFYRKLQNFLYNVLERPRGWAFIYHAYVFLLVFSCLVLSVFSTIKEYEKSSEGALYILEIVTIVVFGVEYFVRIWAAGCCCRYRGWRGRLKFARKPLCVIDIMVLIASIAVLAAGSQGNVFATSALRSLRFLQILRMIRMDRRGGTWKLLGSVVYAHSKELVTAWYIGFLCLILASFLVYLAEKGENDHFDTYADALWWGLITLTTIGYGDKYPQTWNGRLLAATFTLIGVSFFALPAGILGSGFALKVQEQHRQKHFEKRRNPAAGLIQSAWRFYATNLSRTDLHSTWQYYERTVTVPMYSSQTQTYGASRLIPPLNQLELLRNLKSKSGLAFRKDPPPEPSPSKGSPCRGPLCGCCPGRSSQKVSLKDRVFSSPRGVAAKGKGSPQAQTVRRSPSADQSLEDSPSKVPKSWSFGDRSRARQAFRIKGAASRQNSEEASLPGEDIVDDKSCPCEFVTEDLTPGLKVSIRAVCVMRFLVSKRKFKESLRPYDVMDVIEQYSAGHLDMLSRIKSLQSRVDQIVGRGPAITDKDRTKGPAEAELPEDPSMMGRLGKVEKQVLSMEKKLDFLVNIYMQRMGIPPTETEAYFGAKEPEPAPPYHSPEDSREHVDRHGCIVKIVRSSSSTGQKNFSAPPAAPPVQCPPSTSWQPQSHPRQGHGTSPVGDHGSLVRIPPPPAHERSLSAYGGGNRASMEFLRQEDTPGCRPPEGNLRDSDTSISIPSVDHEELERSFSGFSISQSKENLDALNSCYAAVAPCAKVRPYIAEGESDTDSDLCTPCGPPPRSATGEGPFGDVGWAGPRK
Chain of Potassium voltage-gated channel subfamily KQT member 5 (Q9NR82 whole entry): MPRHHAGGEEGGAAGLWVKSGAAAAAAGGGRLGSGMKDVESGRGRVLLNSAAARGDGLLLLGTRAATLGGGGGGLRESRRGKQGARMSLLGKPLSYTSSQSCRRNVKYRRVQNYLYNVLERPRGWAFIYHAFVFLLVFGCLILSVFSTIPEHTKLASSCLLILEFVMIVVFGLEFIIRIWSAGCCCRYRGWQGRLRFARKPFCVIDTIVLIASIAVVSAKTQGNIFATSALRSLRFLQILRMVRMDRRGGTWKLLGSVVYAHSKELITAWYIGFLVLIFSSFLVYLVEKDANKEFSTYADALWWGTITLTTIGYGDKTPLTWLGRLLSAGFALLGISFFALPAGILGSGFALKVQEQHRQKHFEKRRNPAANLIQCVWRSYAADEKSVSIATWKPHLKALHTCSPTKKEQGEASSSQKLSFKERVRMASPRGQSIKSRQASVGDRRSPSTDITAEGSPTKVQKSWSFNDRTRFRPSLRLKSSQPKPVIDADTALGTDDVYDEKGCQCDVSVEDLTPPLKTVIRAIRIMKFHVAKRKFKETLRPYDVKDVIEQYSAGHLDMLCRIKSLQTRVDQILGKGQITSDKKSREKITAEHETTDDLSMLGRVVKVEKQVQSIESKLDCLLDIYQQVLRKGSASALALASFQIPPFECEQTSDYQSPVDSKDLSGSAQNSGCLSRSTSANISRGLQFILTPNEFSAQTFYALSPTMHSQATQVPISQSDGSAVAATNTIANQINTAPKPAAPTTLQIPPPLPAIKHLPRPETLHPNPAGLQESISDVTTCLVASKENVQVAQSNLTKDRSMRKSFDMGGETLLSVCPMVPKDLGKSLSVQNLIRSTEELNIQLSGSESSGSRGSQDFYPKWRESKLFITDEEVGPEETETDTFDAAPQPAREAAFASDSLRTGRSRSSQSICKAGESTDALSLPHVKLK
T3 sequence (O43526 whole entry): as the sequence (O43526 whole entry F168L, the tested form may be a part) above, with L168F counted along it

CC(C)(C)CC(=O)Nc1ccc2c(ccn2Cc2ccc(C(F)(F)F)cc2)c1
Activity [1]: -19.7 mV
Drug degradation [2]: 6.62%
Activity [3]: Active
Activity [4]: -21.4 mV
Activity [5]: Active
Activity [6]: -24.43 mV
Activity [7]: Active
Activity [8]: -30 mV

CCCCCCC(=O)Nc1ccc2c(ccn2Cc2ccc(C(F)(F)F)cc2)c1
Activity [1]: -25.6 mV
Drug degradation [2]: 5.82%
Activity [3]: Active
Activity [4]: -26.2 mV
Activity [5]: Active
Activity [6]: -32.85 mV
Activity [7]: Active
Activity [8]: -29.5 mV

CCOC(=O)Nc1ccc(NCc2ccc(F)cc2)cc1N [EZOGABINE]
Activity [1]: -21.95 mV
Drug degradation [2]: 25.2%
Activity [3]: Not Active
Activity [4]: -39.9 mV
Activity [5]: Active
Activity [6]: -15.19 mV
Ratio [7]: 6
Activity [8]: -25.4 mV
